Where a SMILES comes first, the peptide text is derived from it. [ ]: non-standard residue; d: D form. Dolaproine = CO[C@@H]([C@@H]1CCCN1)[C@@H](C)C(=O)O; Dil = CC[C@H](C)[C@H](NC)[C@@H](CC(=O)O)OC; NMeV = CN[C@H](C(=O)O)C(C)C
Key:
human CD22 = conditions: cited from earlier work
Daudi cells [1] = experiment: cytotoxicity assay for ligand-toxin conjugates; type: cell-based; conditions: read-out: EC50 (cytotoxicity), 72h, MTT
Daudi cells [2] = experiment: uptake of ligand-FITC conjugates by Daudi cells in pure mouse serum; type: cell-based; conditions: 60 min, 37 °C
Summary of the method: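 FITC-labelled ligand conjugates serially diluted and incubated with ~10^6 Daudi B cells in 100 uL pure mouse serum for 60 min at 37 °C. Cells washed twice in HBSS; uptake read by flow cytometry and curve-fitted.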

hCD22 [3] = target: T1, hCD22 (Homo sapiens, UniProt P20273); experiment: flow cytometry competitive binding assay, Neu5Gc-PAA to hCD22-CHO cells
T1 sequence (P20273 20-847): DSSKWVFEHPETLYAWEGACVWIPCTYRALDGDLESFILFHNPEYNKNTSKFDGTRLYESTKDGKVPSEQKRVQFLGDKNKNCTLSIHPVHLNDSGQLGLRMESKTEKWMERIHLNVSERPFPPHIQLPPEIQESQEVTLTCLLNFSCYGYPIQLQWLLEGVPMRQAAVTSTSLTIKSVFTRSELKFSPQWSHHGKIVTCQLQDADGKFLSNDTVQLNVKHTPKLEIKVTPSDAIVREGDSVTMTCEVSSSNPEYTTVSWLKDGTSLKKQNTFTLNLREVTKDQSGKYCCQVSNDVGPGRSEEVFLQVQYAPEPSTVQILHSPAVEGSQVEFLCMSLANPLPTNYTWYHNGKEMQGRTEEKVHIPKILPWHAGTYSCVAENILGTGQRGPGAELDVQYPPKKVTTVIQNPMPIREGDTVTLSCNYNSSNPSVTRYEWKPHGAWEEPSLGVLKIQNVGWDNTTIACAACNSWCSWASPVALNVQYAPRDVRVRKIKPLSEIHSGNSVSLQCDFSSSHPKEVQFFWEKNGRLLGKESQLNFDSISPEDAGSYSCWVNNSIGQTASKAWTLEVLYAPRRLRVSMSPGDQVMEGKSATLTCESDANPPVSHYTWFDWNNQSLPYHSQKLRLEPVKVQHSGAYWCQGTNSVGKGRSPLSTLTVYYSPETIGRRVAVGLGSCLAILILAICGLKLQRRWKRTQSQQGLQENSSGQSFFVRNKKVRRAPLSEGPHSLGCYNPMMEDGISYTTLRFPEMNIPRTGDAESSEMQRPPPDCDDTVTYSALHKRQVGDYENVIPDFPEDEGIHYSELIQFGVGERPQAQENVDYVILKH
Summary of the method: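 Serial dilutions of sialoside ligands, quantified by periodate-resorcinol assay, mixed in cold HBSS/0.5% BSA with biotinylated Neu5Gcα2–6LacNAc-PAA (1 MDa, 1 μg/mL). ~10^6 hCD22-CHO cells added; 40 min, 4 °C, dark. Two washes, then streptavidin-PE (1:1000) for 30 min at 4 °C. Read by flow cytometry. Triplicate titrations; IC50 from curve fit, 0% = no polymer, 100% = polymer without competitor.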

hCD22 [4] = target: T1, hCD22; conditions: equilibrium dialysis at 4° C; cited from earlier work

## CC(=O)NC1C(O)CC(O)(C(=O)O)OC1C(O)C(O)CNC(=O)c1ccc(-c2ccccc2)cc1 (stereo not shown) [1a, 9-N-biphenyl carboxamide-Neu5Ac]
Human CD22
  affinity for human CD22: low micromolar range

## O=C(CF)N[C@H]1[C@H]([C@H](O)[C@H](O)CNC(=O)c2cccc(Oc3ccccc3)c2)OC(O)(C(=O)O)C[C@@H]1O (stereo partly shown) [1c, 9-N-m-phenoxybenzamide-Neu5FAc]
Human CD22
  affinity for human CD22: low micromolar range

## CC[C@H](C)[C@@H]([C@@H](CC(=O)N1CCC[C@H]1[C@H](OC)[C@@H](C)C(=O)N[C@@H](Cc1ccccc1)C(=O)O)OC)N(C)C(=O)[C@@H](NC(=O)[C@@H](NC)C(C)C)C(C)C [MMAF, monomethyl auristatin F] (H-[NMeV]V[Dil][Dolaproine]F-OH)
Daudi cells [1]
  EC50: 0.2 µM

## CC(=O)NC1C(NC(=O)C[C@H](NC(=O)[C@H](C)NC(=O)[C@@H](NC(=O)[C@@H](N)CCCCN)C(C)C)C(=O)N[C@@H](CCCCN)C(=O)N[C@H](C(=O)O)[C@@H](C)O)OC(CO)C(OC2OC(CO)C(OC3OC(COC4OC(CO)C(O)C(O)C4OC4OC(CO)C(OC5OC(COC6(C(=O)[O-])CC(O)C(NC(C)=O)C([C@H](O)[C@H](O)CO)O6)C(O)C(O)C5O)C(O)C4NC(C)=O)C(O)C(OC4OC(CO)C(O)C(O)C4OC4OC(CO)C(OC5OC(COC6(C(=O)[O-])CC(O)C(NC(C)=O)C([C@H](O)[C@H](O)CO)O6)C(O)C(O)C5O)C(O)C4NC(C)=O)C3O)C(O)C2NC(C)=O)C1O.[Na+].[Na+] (stereo partly shown) [SGP]
Daudi cells [2]
  binding/uptake by Daudi cells: weak or no binding/uptake
hCD22 [3]
  fold higher binding affinity for hCD22 compared to the monovalent ligand (6′SLN): three-fold higher

## Neu5Acα2–6Galβ1–4GlcNAc [6′SLN]
hCD22 [3]; competition with Neu5Gc-PAA, 40 min, 4 °C
  IC50: 62 µM
hCD22 [4]
  Kd: 32 µM

Reference: publication PMC5755971 (Journal of the American Chemical Society, 2017)
